Read-outs that look alike come from different tables or passages of the source.
Key:
[1] = system: human breast cancer cell line (MCF-7); test: MTT anti-proliferative assay, MCF-7; assay type: cell-based
[2] = system: murine mammary carcinoma cell line (4T1); test: MTT anti-proliferative assay, 4T1; assay type: cell-based; conditions: read-out: 4T1 IC50, 48-hour treatment, mean ± SD (n = 2)
[3] = system: prostatic small cell carcinoma cell line (PC-3); test: MTT anti-proliferative assay, PC-3; assay type: cell-based
[4] = system: normal human embryonic kidney (HEK-293) cell line; test: MTT cytotoxicity towards normal cell line HEK-293; assay type: cell-based
MCF-7 cells [5] = test: annexin-V/FITC-PI apoptosis assay; assay type: cell-based, human; conditions: MCF-7, 48 hours, at respective IC50
MCF-7 cells [6] = test: Nuclear staining assay; assay type: cell-based, human; conditions: MCF-7, IC50, 48 hours, vs control and BG-45
MCF-7 cells [7] = test: ROS generation; assay type: cell-based, human; conditions: MCF-7, IC50 dose, vs 1% DMSO control
How it was run: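 After 24 h in 12-well plates, MCF-7 cells were treated for 48 h with test compound, reference compound, or 1% DMSO as control. Medium was replaced with 10 μM DCFH-DA for 10 min at 37 °C in darkness. DCF fluorescence was imaged by laser scanning confocal microscopy at 60× (ex 485 nm, em 535 nm). Intensity was quantified by image analysis as relative fluorescence (%) versus control. Data are mean standard deviation (n = 2), with one-way ANOVA.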

[8] = read-out: MCF-7 IC50, MTT, 48-hour treatment, mean ± SD (n = 2)
[9] = read-out: PC-3 IC50, MTT, 48-hour treatment, mean ± SD (n = 2)
[10] = read-out: HEK-293 IC50, MTT, 48-hour treatment, mean ± SD (n = 2)
[11] = Homo sapiens, MCF7, 48 h, read-out: MCF-7 IC50, MTT, 48-hour treatment, mean ± SD (n = 2)

| Structure (SMILES) | IC50 [1, 8] [µM] | IC50 [2] [µM] | IC50 [3, 9] [µM] | IC50 [4, 10] [µM] | IC50 [1, 11] [µM] | also measured |
| --- | --- | --- | --- | --- | --- | --- |
| COc1ccc(-c2noc(-c3cccs3)c2C(F)(F)F)cc1 [TTI-3] | 21.5 ± 0.11 | 24.3 ± 0.24 | 21.97 ± 0.21 | 102.2 ± 0.27 |  |  |
| COc1ccc(-c2noc(-c3cccs3)c2C(F)(F)F)cc1OC [TTI-4, 3-(3,4-dimethoxyphenyl)-5-(thiophen-2-yl)-4-(trifluoromethyl)isoxazole] | 2.91 ± 0.13 | 11.6 ± 0.35 | 8.08 ± 0.29 | 70.49 ± 0.22 |  | superior anti-breast cancer activity than TTI-3 ([1]; MCF-7 IC50 compared with TTI-3): 7 times |
| FC(F)(F)c1c(-c2ccc3c(c2)OCCO3)noc1-c1cccs1 [TTI-5, 3-(2,3-dihydrobenzo[b][1,4]dioxin-6-yl)-5-(thiophen-2-yl)-4-(trifluoromethyl)isoxazole] |  | 28.6 ± 0.09 | 26.89 ± 0.11 | 109.7 ± 0.13 |  |  |
| COc1cc(-c2noc(-c3cccs3)c2C(F)(F)F)cc(OC)c1OC [TTI-6, 5-(thiophen-2-yl)-4-(trifluoromethyl)-3-(3,4,5-trimethoxyphenyl)isoxazole] | 1.91 ± 0.09 | 10.9 ± 0.2 | 7.67 ± 0.31 |  | 1.92 | selectivity for MCF-7 over other cancer cell lines (first value) ([1]; matches 4T1/MCF-7 IC50 ratio): 5.70 fold; selectivity for MCF-7 over other cancer cell lines (second value) ([1]; matches PC-3/MCF-7 IC50 ratio): 4 fold; selectivity for MCF-7 cells over HEK-293 cell lines ([1]; ratio of IC50 values): 35.62 fold; IC50 ([4]; Homo sapiens, HEK293, 48 h, read-out: HEK-293 IC50, MTT, 48-hour treatment, mean ± SD (n = 2)): 68.29 ± 0.11 µM; total apoptotic percentage (Q2 and Q4) (MCF-7 cells [5]): 50.0 ± 1.3%; nuclear / cell morphology (DAPI, AO staining) (MCF-7 cells [6]): significant alteration in cell morphology; relative fluorescence intensity vs control (ROS) (MCF-7 cells [7]): significant increase |
| FC(F)(F)c1c(-c2ccc(Cl)cc2)noc1-c1cccs1 [TTI-9] | 20.4 ± 0.21 | 21.72 ± 0.19 | 21.92 ± 0.21 | 96.6 ± 0.47 |  |  |
| FC(F)(F)c1ccc(-c2noc(-c3cccs3)c2C(F)(F)F)cc1 [TTI-11] | 19.3 ± 0.24 | 19.36 ± 0.19 | 20.99 ± 0.19 | 92.75 ± 0.15 |  |  |
| O=[N+]([O-])c1ccc(-c2noc(-c3cccs3)c2C(F)(F)F)cc1 [TTI-12, 3-(4-nitrophenyl)-5-(thiophen-2-yl)-4-(trifluoromethyl)isoxazole] | 17.03 ± 0.12 | 17 ± 0.31 | 15.4 ± 0.25 | 83.77 ± 0.28 |  |  |
| COc1ccc(-c2noc(-c3ccc(C)s3)c2C(F)(F)F)cc1OC [TTI-13, 3-(3,4-dimethoxyphenyl)-5-(5-methylthiophen-2-yl)-4-(trifluoromethyl)isoxazole] |  | 15.15 ± 0.1 | 14.2 ± 0.41 | 75.91 ± 0.16 | 13.4 ± 0.19 |  |
| COc1ccc(-c2noc(-c3cccs3)c2C(F)F)cc1OC [TTI-14, 4-(difluoromethyl)-3-(3,4-dimethoxyphenyl)-5-(thiophen-2-yl)isoxazole] | 9.09 ± 0.25 | 11.7 ± 0.14 |  | 71.14 ± 0.21 |  | IC50 ([3]; 48 h, read-out: PC-3 IC50, MTT, 48-hour treatment, mean ± SD (n = 2)): 13 ± 0.17 µM |
| FC(F)(F)c1c(-c2cnn3c(-c4ccccc4)ccnc23)noc1-c1cccs1 [TTI-15, 3-(7-phenylpyrazolo[1,5-a]pyrimidin-3-yl)-5-(thiophen-2-yl)-4-(trifluoromethyl)isoxazole] |  | 14.3 ± 0.21 | 13.7 ± 0.39 | 74.3 ± 0.25 | 9.44 ± 0.22 |  |
